Measurements reported in publication PMC3306175 (Journal of Immunology (Baltimore, Md. : 1950), 2009).
Peptide text beside a SMILES is read from it.

Tests used:
[1] = system: gliadin-reactive intestinal T cell lines (iTCLs) from HLA-DQ2+ celiac patients; experiment: IFN-γ production; type: cell-based, human; details: for Hierarchical clustering by intensity of IFN-γ responses (OD peptide / OD medium): 14 patients, Cluster 3.0, Pearson correlation; for IFN-γ response (in words): peptide 30 μg/ml; for Number of patients whose iTCL recognized the peptide (positive IFN-γ response) / Percentage of patients recognizing the peptide: 14 adult HLA-DQ2+ CD patients, positive = IFN-γ at least twice medium alone; for Potency in eliciting T cell responses relative to 33-mer: polyclonal iTCLs or peptide-specific TCCs
Procedure, shortened: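 iTCLs grown from collagenase-digested jejunal explants in X-Vivo15 with 5% AB serum, stimulated with irradiated PBMC, TG2-deamidated PT-gliadin (50 μg/ml) and IL-15 (10 ng/ml). T cells (3 × 10^4) were incubated with autologous EBV-B cells (6 × 10^4) and TG2-treated peptides (30 μg/ml; 37°C, 4 h, pH 6.8). IFN-γ was measured by ELISA at 48 h. Positive response: ≥2× medium. OD ratios were row/column-normalised, then clustered. Duplicates, ≥3 experiments.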

[2] = system: DQ2-α-I/III- or DQ2-α-II-specific intestinal T cells; experiment: Dose-response assays with peptide-pulsed irradiated APCs on iTCLs and TCCs; type: cell-based, human
Procedure, shortened: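 Autologous B-LCL APCs, irradiated, pulsed overnight at 37°C with 10-fold increasing doses of peptide. Peptide deamidated beforehand with TG2 (1:1 enzyme/substrate, 4 h, 37°C, Tris-HCl pH 6.8 with CaCl2, NaCl, DTT). APCs washed before adding T cells (3 × 10^4 iTCL or 1 × 10^4 TCC). IFN-γ ELISA on 48 h supernatants. Mean of duplicates; three separate experiments.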

[3] = system: DQ2-α-I/III-specific T cell clones from patient CD230204; experiment: IFN-γ and proliferative responses of 17-mer-specific intestinal T cell clones; type: cell-based, human; details: TCCs from patient CD230204; peptide 30 μg/ml (8–19 μM)
Procedure, shortened: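 T cell clones were derived from the patient's intestinal T cell line by limiting dilution with irradiated allogeneic PBMC, B-LCL and PHA. Peptides were deamidated with TG2 (1:1, 4 h, 37°C, Tris-HCl pH 6.8, CaCl2, NaCl, DTT). Each clone (1 × 10^4) was cultured with autologous B-LCL. IFN-γ ELISA on 48 h supernatants; proliferation by [3H]thymidine added for a further 16 h. Duplicates.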

[4] = system: iTCLs from patient CD041051; experiment: HLA restriction with anti-HLA-DR and anti-HLA-DQ blocking mAbs; type: cell-based, human; details: peptide 15 μM; anti-HLA-DR and anti-HLA-DQ mAbs 10 μg/ml
Procedure, shortened: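 Intestinal T cell lines came from collagenase-digested mucosal explants, expanded with irradiated PBMC, TG2-deamidated peptic-tryptic gliadin (50 μg/ml) and IL-15. For the assay, B-LCL APCs were preincubated 10 min with anti-HLA-DR (clone L243) or anti-HLA-DQ (clone SPV-L3) before peptide. T cells were then added. IFN-γ was measured by ELISA in 48 h supernatants. Duplicate wells, at least three independent experiments.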

[5] = biological target: purified HLA-DQ2 molecules (Homo sapiens, UniProt P01909+P01920); experiment: HLA-DQ2 binding assay; details: read-out: IC50 of binding to purified HLA-DQ2; TG2-deamidated peptides; inhibition of 0.1–1 nM 125I-radiolabeled probe peptide binding to purified HLA-DQ2 (5–500 nM), 48 h in PBS; three or more independent assays
Sequence of purified HLA-DQ2 molecules (P01920 33-261, other chains not shown): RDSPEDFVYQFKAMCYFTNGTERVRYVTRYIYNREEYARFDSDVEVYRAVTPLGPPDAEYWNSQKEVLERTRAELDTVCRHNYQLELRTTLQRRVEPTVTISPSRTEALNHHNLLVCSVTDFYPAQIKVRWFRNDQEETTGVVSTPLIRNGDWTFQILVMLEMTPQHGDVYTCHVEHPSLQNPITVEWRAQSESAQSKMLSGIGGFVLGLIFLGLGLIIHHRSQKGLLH

LQPQQPFPQQPQQPYPQQPQ [DQ2-γ-V] was tested, and the “Hierarchical clustering by intensity of IFN-γ responses (OD peptide / OD medium)” value [1] was “low intensity of IFN-γ responses” and the “IFN-γ response (in words)” value ([1]; iTCL of patient CD230204) was “weakly”.
In the case of `CC(C)C[C@H](NC(=O)[C@H](CCC(N)=O)NC(=O)[C@@H](N)CC(C)C)C(=O)N[C@@H](CCC(N)=O)C(=O)N1CCC[C@H]1C(=O)N[C@@H](Cc1ccccc1)C(=O)N1CCC[C@H]1C(=O)N[C@@H](CCC(N)=O)C(=O)N1CCC[C@H]1C(=O)N[C@@H](CCC(=O)O)C(=O)N[C@@H](CC(C)C)C(=O)N1CCC[C@H]1C(=O)N[C@@H](Cc1ccc(O)cc1)C(=O)O` [13-mer] (H-LQLQPFPQPELPY-OH), the “Number of patients whose iTCL recognized the peptide (positive IFN-γ response)” value (shortened to “Number”) [1] is reported as “five”, the “Hierarchical clustering by intensity of IFN-γ responses (OD peptide / OD medium)” value [1] is reported as “strongest and more consistent responses” and the “IFN-γ response (in words)” value ([1]; iTCL of patient CD041051) is reported as “weak IFN-γ production”. The “IFN-γ response (in words)” value ([1]; iTCL of patient CD090401) was “very high levels of IFN-γ” and the “Potency in activating DQ2-α-II-specific iTCLs (dose-response)” value ([2]; iTCLs from CD041051, APCs pulsed overnight with 10-fold increasing doses of TG2-deamidated peptide) was “weak stimulatory capacity and only at very high concentration (10 μM)”.
In the case of PQLPQFLQPQPYPQPQLPYPQPQPF [25-mer], the “Hierarchical clustering by intensity of IFN-γ responses (OD peptide / OD medium)” value [1] is reported as “strongest and more consistent responses” and the “Potency in eliciting T cell responses relative to 33-mer” value [1] is reported as “as potent as 33-mer”.
In the case of PQPQPFLPQLPYPQPQS [AG11], the “Hierarchical clustering by intensity of IFN-γ responses (OD peptide / OD medium)” value [1] is reported as “strongest and more consistent responses”.
For PQQPQQSFPQQQQPA [DQ2-γ-I], the “Number” value [1] was 5 patients, the “Hierarchical clustering by intensity of IFN-γ responses (OD peptide / OD medium)” value [1] was “low intensity of IFN-γ responses” and the “IFN-γ response (in words)” value ([1]; iTCL of patient CD230204) was “weakly”.
In the case of GQGIIQPQQPAQLIR [DQ2-γ-II], the “Hierarchical clustering by intensity of IFN-γ responses (OD peptide / OD medium)” value [1] is reported as “low intensity of IFN-γ responses” and the “IFN-γ response (in words)” value ([1]; iTCL of patient CD061204) is reported as “recognizing”.
In the case of QLQPFPQPTLPYPQPQS [T65], the “Number” value [1] is reported as “four”, the “Hierarchical clustering by intensity of IFN-γ responses (OD peptide / OD medium)” value [1] is reported as “strongest and more consistent responses” and the “IFN-γ response (in words)” value ([1]; iTCL of patient CD090401) is reported as “recognized”.
QQPPFSQQQQSPFSQ [Glt-156] was tested, and the “Number” value [1] was “no intestinal T cell response”.
For QPQQPFPQPQQPFPWQP [DQ2-ω-1], the “Number” value [1] was “five”, the “Percentage of patients recognizing the peptide” value [1] was 35% and the “Hierarchical clustering by intensity of IFN-γ responses (OD peptide / OD medium)” value [1] was “strongest and more consistent responses”. For the same compound, the “IFN-γ response (in words)” value ([1]; iTCL of patient CD041051) was “very high”, the “IFN-γ response (in words)” value ([1]; iTCL of patient CD090401) was “intermediate IFN-γ levels” and the “IFN-γ response (in words)” value ([1]; iTCL of patient CD130406) was “responded”. For the same compound, the “IFN-γ production and proliferation of 17-mer-specific T cell clones” value (shortened to “IFN-γ production and proliferation”) [3] was “no cross-reactivity occurred”, the “IFN-γ production at 10-fold increased concentrations of peptide” value ([2]; iTCLs from patient CD041051) was “retained stimulatory activity even at low concentrations” and the “HLA restriction of recognition” value [4] was “restricted by HLA-DQ2”.
PQPQPFPPQLPYPQPQS [AG12] was tested, and the “Hierarchical clustering by intensity of IFN-γ responses (OD peptide / OD medium)” value [1] was “low intensity of IFN-γ responses” and the “IFN-γ response (in words)” value ([1]; iTCL of patient CD090401) was “recognized”.
PFPQQPQQPYPQQPQ [DQ2-γ-III] was tested, and the “Hierarchical clustering by intensity of IFN-γ responses (OD peptide / OD medium)” value [1] was “low intensity of IFN-γ responses”, the “IFN-γ response (in words)” value ([1]; iTCL of patient CD061204) was “recognizing” and the “IFN-γ response (in words)” value ([1]; iTCL of patient CD090401) was “recognized”.
For `CC(C)C[C@H](NC(=O)[C@H](CCC(=O)O)NC(=O)[C@@H]1CCCN1C(=O)[C@H](CCC(N)=O)NC(=O)[C@@H]1CCCN1C(=O)[C@H](Cc1ccc(O)cc1)NC(=O)[C@@H]1CCCN1C(=O)[C@H](CCC(N)=O)NC(=O)[C@@H]1CCCN1C(=O)[C@@H](N)CCC(N)=O)C(=O)N1CCC[C@H]1C(=O)N[C@@H](Cc1ccc(O)cc1)C(=O)N1CCC[C@H]1C(=O)N[C@@H](CCC(N)=O)C(=O)N1CCC[C@H]1C(=O)N[C@@H](CCC(N)=O)C(=O)N1CCC[C@H]1C(=O)N[C@@H](Cc1ccccc1)C(=O)O` [18-mer] (H-QPQPYPQPELPYPQPQPF-OH), the “Hierarchical clustering by intensity of IFN-γ responses (OD peptide / OD medium)” value [1] was “strongest and more consistent responses” and the “IFN-γ response (in words)” value ([1]; iTCL of patient CD090401) was “very high levels of IFN-γ”.
QLQPFPQPQLPYPQPQP [17-mer] was tested, and the “Hierarchical clustering by intensity of IFN-γ responses (OD peptide / OD medium)” value [1] was “strongest and more consistent responses”, the “IFN-γ response (in words)” value ([1]; iTCL of patient CD090401) was “very high levels of IFN-γ” and the “Potency in eliciting T cell responses relative to 33-mer” value [1] was “as potent as 33-mer”. For the same compound, the “IFN-γ production and proliferation” value [3] was “produced high levels of IFN-γ and proliferated”.
SHIPGLERPSQQQPLPPQQTL [Glt(19–39)] was tested, and the “Number” value [1] was “no intestinal T cell response”.
In the case of PFRPQQPYPQPQPQY [Glia-20], the “Number” value [1] is reported as “no responses”.
`CC(C)C[C@H](NC(=O)[C@H](CCC(N)=O)NC(=O)[C@@H](N)CC(C)C)C(=O)N[C@@H](CCC(N)=O)C(=O)N1CCC[C@H]1C(=O)N[C@@H](Cc1ccccc1)C(=O)N1CCC[C@H]1C(=O)N[C@@H](CCC(N)=O)C(=O)N1CCC[C@H]1C(=O)N[C@@H](CCC(N)=O)C(=O)N[C@@H](CC(C)C)C(=O)N1CCC[C@H]1C(=O)N[C@@H](Cc1ccc(O)cc1)C(=O)N1CCC[C@H]1C(=O)N[C@@H](CCC(N)=O)C(=O)N1CCC[C@H]1C(=O)N[C@@H](CCC(N)=O)C(=O)N[C@@H](CC(C)C)C(=O)N1CCC[C@H]1C(=O)N[C@@H](Cc1ccc(O)cc1)C(=O)N1CCC[C@H]1C(=O)N[C@@H](CCC(N)=O)C(=O)N1CCC[C@H]1C(=O)N[C@@H](CCC(N)=O)C(=O)N[C@@H](CC(C)C)C(=O)N1CCC[C@H]1C(=O)N[C@@H](Cc1ccc(O)cc1)C(=O)N1CCC[C@H]1C(=O)N[C@@H](CCC(N)=O)C(=O)N1CCC[C@H]1C(=O)N[C@@H](CCC(N)=O)C(=O)N1CCC[C@H]1C(=O)N[C@@H](Cc1ccccc1)C(=O)O` [33-mer] (H-LQLQPFPQPQLPYPQPQLPYPQPQLPYPQPQPF-OH; N-terminus and C-terminus assumed) was tested, and the “Number” value [1] was 7 patients, the “Percentage of patients recognizing the peptide” value [1] was 50% and the “Hierarchical clustering by intensity of IFN-γ responses (OD peptide / OD medium)” value [1] was “strongest and more consistent responses”. The “IFN-γ response (in words)” value ([1]; iTCL of patient CD041051) was “high response”, the “IFN-γ response (in words)” value ([1]; iTCL of patient CD090401) was “intermediate IFN-γ levels” and the IC50 [5] was 0.044 µM. For the same compound, the “IFN-γ production and proliferation” value [3] was “vigorously reacted”.
QIPQQQQIPQQPQQF [Glu-5] was tested, and the “IFN-γ response (in words)” value ([1]; iTCL of patient CD090401) was “weak IFN-γ response”.
